We go through 12 compounds from ChEMBL document CHEMBL1148734, “Structure-activity relationships of phenyl-furanyl-rhodanines as inhibitors of RNA polymerase with antibacterial activity on biofilms” (J Med Chem, 2007).

Data set [1] concerns Escherichia coli. Kind of data set: Inhibition of RNA polymerase sigma-70 transcription in Escherichia coli at 10 uM. It counts as functional.
Data set [2] relates to Staphylococcus epidermidis. Kind of data set: Antibacterial activity against Staphylococcus epidermidis 48155. It counts as functional.
The next data set relates to Clostridioides difficile. Kind of data set: Antibacterial activity against Clostridium difficile DSM 1296. It counts as functional.
In data set [3] the test system is Staphylococcus aureus. Kind of data set: Antibacterial activity against multidrug resistant Staphylococcus aureus 49589. It counts as functional. The procedure, abridged: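 Broth microdilution MIC following CLSI. Compounds were predissolved in DMSO and tested as serial 2-fold dilutions at final 100 to 0.4 µg/mL. Inoculum was 5 × 10⁵ CFU/mL, and plates were read after 18 h at 37 °C.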

A further data set concerns Bacillus anthracis. Kind of data set: Antibacterial activity against Bacillus anthracis 9131. It counts as functional.
A further data set deals with CHO. Kind of data set: Cytotoxicity against CHO cells. It counts as cell-based, Cricetulus griseus. The following applies: chinese hamster. The method in brief: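 CHO cells grown in RPMI with 5% fetal calf serum, then exposed to compounds 24 h at 37 °C without serum. MTT added at 300 µg/mL final, 3 h at 37 °C dark; acidified isopropanol added, 1 h at room temperature; OD at 595 nm.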

The test system of data set [4] is Staphylococcus epidermidis. Kind of data set: Antibacterial activity against Staphylococcus epidermidis CIP 105777. It counts as functional.
The next data set concerns Streptococcus pneumoniae. Kind of data set: Antibacterial activity against Streptococcus pneumoniae CIP 103566. It counts as functional.
Data set [5] deals with Escherichia coli. Kind of data set: Antibacterial activity against Escherichia coli tolC CGSC 5633. It counts as functional.
Data set [6] concerns Escherichia coli. Kind of data set: Antibacterial activity against Escherichia coli tolC CGSC 5633 in presence of 1% HSA. It counts as functional, organism-based.
For data set [7], the system named is Staphylococcus aureus. Kind of data set: Antibacterial activity against Staphylococcus aureus CIP 76.25. It counts as functional.
The target in a further data set is Albumin (Homo sapiens, UniProt P02768). Kind of data set: Binding affinity to HSA by SPR method. It counts as ADME. The following applies: isolated protein. The procedure, abridged:
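SPR at 25 °C; HSA amine-coupled on CM5 chip (9000–11 000 RU). Compounds at 50 µM in PBS with 5% DMSO, 30 µL/min, duplicate 60 s injections over HSA and reference surfaces. Double referencing with buffer blanks; DMSO bulk correction from calibration curve (4.5–5.8% DMSO).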
In general terms: In SPR one partner is held on a chip, and binding of the other changes the refractive index at the surface.

The subject of data set [8] is Staphylococcus epidermidis. Kind of data set: Antibacterial activity against Staphylococcus epidermidis RP62A. It counts as functional.
Data set [9] concerns Staphylococcus epidermidis. Kind of data set: Antibacterial activity against Staphylococcus epidermidis 40004. It counts as functional.
Data set [10] in a line: Inhibition of Escherichia coli RNA polymerase sigma-70 factor.
Data set [11] deals with Staphylococcus epidermidis. Kind of data set: Antibacterial activity against Staphylococcus epidermidis 48155 biofilms assessed as bacterial count per well at 8 times MIC after 24 hrs. It counts as functional. The procedure, abridged:
(§1)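 Biofilms from 10⁷ CFU/mL inoculum in MHB grown 24 h at 37 °C, rinsed, then exposed 24 h at 37 °C without shaking in MHB to compound at 8× MIC. Washed, DMSO-lysed, ATP bioluminescence read (luciferase/D-luciferin buffer, pH 7.25). Strain-specific luminescence-to-Log₁₀ CFU/well equations used; triplicate.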

The test system of data set [12] is Staphylococcus epidermidis. Kind of data set: Antibacterial activity against Staphylococcus epidermidis RP62A biofilms assessed as bacterial count per well at 8 times MIC after 24 hrs. It counts as functional. The method in brief: as §1
For data set [13], the system named is Staphylococcus epidermidis. Kind of data set: Antibacterial activity against Staphylococcus epidermidis 40004 biofilms assessed as bacterial count per well at 8 times MIC after 24 hrs. It counts as functional. The procedure, abridged: as §1

pIC50: −log10 of the molar value. Converted amounts (≈) assume the structure as drawn. The source made the active and inactive calls. No cut-off for these calls is given here.

Albumin, sequence (P02768 whole entry): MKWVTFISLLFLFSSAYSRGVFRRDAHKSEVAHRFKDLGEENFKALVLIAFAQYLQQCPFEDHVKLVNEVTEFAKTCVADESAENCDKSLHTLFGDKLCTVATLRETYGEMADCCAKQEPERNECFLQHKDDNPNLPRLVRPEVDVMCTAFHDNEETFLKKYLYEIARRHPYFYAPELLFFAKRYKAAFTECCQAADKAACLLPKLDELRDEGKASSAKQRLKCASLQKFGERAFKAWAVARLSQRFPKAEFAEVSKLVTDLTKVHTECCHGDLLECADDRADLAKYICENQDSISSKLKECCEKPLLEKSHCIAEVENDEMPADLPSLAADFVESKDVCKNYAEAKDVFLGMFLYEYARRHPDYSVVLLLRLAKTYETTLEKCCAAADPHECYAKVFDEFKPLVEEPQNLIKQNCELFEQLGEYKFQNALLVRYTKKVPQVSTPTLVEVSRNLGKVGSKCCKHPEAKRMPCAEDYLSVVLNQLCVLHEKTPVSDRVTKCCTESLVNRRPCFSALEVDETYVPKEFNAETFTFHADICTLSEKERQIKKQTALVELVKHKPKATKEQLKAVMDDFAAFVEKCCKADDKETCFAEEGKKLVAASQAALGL

Usually inhibition stands for the relative decrease from the control value, in per cent. Read a low inhibition as a response near the control. The term MIC denotes the lowest concentration that inhibits growth of the organism. `C=CCN1C(=O)/C(=C/c2ccc(-c3ccc(C(=O)O)cc3)o2)SC1=S`: in the data set with Escherichia coli [1], the inhibition at 10 µM worked out at 98%. Further, the MIC in [2] is 3.13 µg/mL (≈ 8.43 µM); against Clostridioides difficile it was ≥ 100 µg/mL; against Staphylococcus aureus [3], ≥ 100 µg/mL; against Bacillus anthracis, 3.13 µg/mL (≈ 8.43 µM); in data set [4], 3.13 µg/mL (≈ 8.43 µM); in the data set on Streptococcus pneumoniae, ≥ 100 µg/mL. Also, the MIC was 12.5 µg/mL (≈ 33.7 µM) in the data set on Escherichia coli [5], ≥ 100 µg/mL against Staphylococcus aureus [7], 3.13 µg/mL (≈ 8.43 µM) in data set [8] and 6.25 µg/mL (≈ 16.8 µM) in data set [9]. In addition, the Activity result is listed as “>= 100 ug ml-1” in the data set on CHO and “Active” at Albumin. Also, in the data set on Escherichia coli [6], the result was inactive.

As to `C=CCN1C(=O)/C(=C/c2ccc(-c3cccc(C(=O)O)c3)o2)SC1=S`, testing at 10 µM in the data set with Escherichia coli [1] gave an inhibition of 97%. Besides, the MIC came out at 25 µg/mL (≈ 67.3 µM) in [2]; 12.5 µg/mL (≈ 33.7 µM) against Clostridioides difficile; 25 µg/mL (≈ 67.3 µM) in the data set with Staphylococcus aureus [3]; 6.25 µg/mL (≈ 16.8 µM) in the data set on Bacillus anthracis; 3.13 µg/mL (≈ 8.43 µM) in data set [4]; 50 µg/mL (≈ 135 µM) in the data set on Streptococcus pneumoniae. Moreover, the MIC came to 6.25 µg/mL (≈ 16.8 µM) against Escherichia coli [5], 12.5 µg/mL (≈ 33.7 µM) with Staphylococcus aureus [7], 12.5 µg/mL (≈ 33.7 µM) in data set [8] and 25 µg/mL (≈ 67.3 µM) in [9]. The Activity result was “>= 100 ug ml-1” in the data set on CHO and “Active” on Albumin. Moreover, the result with Escherichia coli [6] was inactive.

The term pIC50 denotes the IC50 on a negative log10 scale, so that one unit is a factor of ten. Lower therefore signals a high IC50. As to `C=CCN1C(=O)/C(=C/c2ccc(C)o2)SC1=S`, the inhibition at 10 µM in the data set on Escherichia coli [1] turned out to be 3%. Further, in [10], the pIC50 was ≤ 4.00. The MIC (in [4]; with Escherichia coli [5]) was ≥ 100 µg/mL throughout.

In the data set with Escherichia coli [1], `C=CCN1C(=O)/C(=C/c2cccc(-c3cccc(C(=O)O)c3)c2)SC1=S` displayed an inhibition at 10 µM of 26%. Besides, the MIC in data set [2] was 50 µg/mL (≈ 131 µM); against Clostridioides difficile, 12.5 µg/mL (≈ 32.8 µM); against Staphylococcus aureus [3], 25 µg/mL (≈ 65.5 µM); against Bacillus anthracis, 12.5 µg/mL (≈ 32.8 µM); in data set [4] it was 25 µg/mL (≈ 65.5 µM); against Streptococcus pneumoniae, ≥ 100 µg/mL. The MIC against Escherichia coli [5] was ≥ 100 µg/mL; against Staphylococcus aureus [7] it was ≥ 100 µg/mL; in data set [8] it was 25 µg/mL (≈ 65.5 µM); in [9] it was 50 µg/mL (≈ 131 µM). Besides, the Activity result in the data set with CHO was “>= 100 ug ml-1”.

In turn, `C=CCN1C(=O)/C(=C/c2cc(C)n(CC)c2C)SC1=S` returned an inhibition at 10 µM with Escherichia coli [1] of 5%. In addition, the negative-log IC50 (pIC50) in data set [10] was ≤ 4.00. In addition, the MIC (in [4]; in the data set with Escherichia coli [5]) was ≥ 100 µg/mL throughout.

The compound `C=CCN1C(=O)/C(=C/c2c[nH]c3c(C(=O)O)cccc23)SC1=S` yielded an inhibition at 10 µM with Escherichia coli [1] of 95%. In addition, the MIC in data set [2] was found to be 25 µg/mL (≈ 72.6 µM); in the data set with Clostridioides difficile, 25 µg/mL (≈ 72.6 µM); with Staphylococcus aureus [3] it was 50 µg/mL (≈ 145 µM); against Bacillus anthracis it was 12.5 µg/mL (≈ 36.3 µM); in data set [4], 25 µg/mL (≈ 72.6 µM); in the data set with Streptococcus pneumoniae, 50 µg/mL (≈ 145 µM). Also, the MIC in the data set with Escherichia coli [5] was ≥ 100 µg/mL; with Staphylococcus aureus [7], 50 µg/mL (≈ 145 µM); in data set [8], 25 µg/mL (≈ 72.6 µM); in [9], 25 µg/mL (≈ 72.6 µM). Moreover, the Activity result in the data set on CHO is on record as “>= 100 ug ml-1”.

`O=C(O)c1ccc(/C=C2\SC(=S)N(Cc3ccco3)C2=O)cc1` displayed an inhibition at 10 µM in the data set on Escherichia coli [1] of 5%. In addition, in [10], the pIC50 is 4.06. Also, the MIC (in [4]; with Escherichia coli [5]) was ≥ 100 µg/mL in each case.

In the data set on Escherichia coli [1], `C=CCN1C(=O)/C(=C/c2ccc(-c3ccc(CCC(=O)O)cc3)o2)SC1=S` registered an inhibition at 10 µM of 68%. The MIC in data set [2] is 12.5 µg/mL (≈ 31.3 µM); in the data set with Clostridioides difficile, 50 µg/mL (≈ 125 µM); in the data set with Staphylococcus aureus [3], 25 µg/mL (≈ 62.6 µM); against Bacillus anthracis, 12.5 µg/mL (≈ 31.3 µM); in data set [4], 25 µg/mL (≈ 62.6 µM); in the data set on Streptococcus pneumoniae, ≥ 100 µg/mL. For the same compound, the MIC is 12.5 µg/mL (≈ 31.3 µM) in the data set on Escherichia coli [5], 25 µg/mL (≈ 62.6 µM) in the data set on Staphylococcus aureus [7], 25 µg/mL (≈ 62.6 µM) in data set [8] and 25 µg/mL (≈ 62.6 µM) in data set [9]. The results for the Activity entry with CHO and on Albumin were “>= 100 ug ml-1” and “Active”, respectively. Besides, in the data set with Escherichia coli [6], the outcome was inactive.

Compound `C=CCN1C(=O)/C(=C/c2cc(C)n(-c3cccc(C(=O)O)c3)c2C)SC1=S` returned an inhibition at 10 µM in the data set on Escherichia coli [1] of 100%. The MIC in data set [2] came to 25 µg/mL (≈ 62.7 µM); against Clostridioides difficile, 6.25 µg/mL (≈ 15.7 µM); against Staphylococcus aureus [3], 25 µg/mL (≈ 62.7 µM); with Bacillus anthracis, 6.25 µg/mL (≈ 15.7 µM); in [4] it was 25 µg/mL (≈ 62.7 µM); with Streptococcus pneumoniae, 25 µg/mL (≈ 62.7 µM). Further, the MIC was 50 µg/mL (≈ 125 µM) with Escherichia coli [5], 50 µg/mL (≈ 125 µM) against Staphylococcus aureus [7], 25 µg/mL (≈ 62.7 µM) in [8] and 50 µg/mL (≈ 125 µM) in data set [9]. Besides, the Activity result with CHO is “>= 100 ug ml-1”. In addition, the log10CFU/ml is 1.8 in data set [11], 2.8 in [12] and 2.3 in data set [13].

On to `C=CCN1C(=O)/C(=C/c2ccc(-c3ccc(O)cc3)o2)SC1=S`, for which 10 µM produced 84% inhibition in the data set on Escherichia coli [1]. Further, the MIC in data set [2] amounted to 12.5 µg/mL (≈ 36.4 µM); against Clostridioides difficile it was 50 µg/mL (≈ 146 µM); in the data set on Staphylococcus aureus [3], 25 µg/mL (≈ 72.8 µM); against Bacillus anthracis it was 6.25 µg/mL (≈ 18.2 µM); in data set [4] it was 12.5 µg/mL (≈ 36.4 µM); in the data set with Streptococcus pneumoniae it was 25 µg/mL (≈ 72.8 µM). Further, the MIC worked out at 3.13 µg/mL (≈ 9.11 µM) in the data set with Escherichia coli [5], 6.25 µg/mL (≈ 18.2 µM) against Staphylococcus aureus [7], 12.5 µg/mL (≈ 36.4 µM) in [8] and 12.5 µg/mL (≈ 36.4 µM) in [9]. Moreover, the Activity entry in the data set with CHO is given as “>= 100 ug ml-1”.

As for `C=CCN1C(=O)/C(=C/c2cccc(C(=O)O)c2)SC1=S`, in [10], the negative logarithm of the IC50 (pIC50) is ≤ 4.00. The minimal inhibitory concentration (MIC) (in [4]; against Escherichia coli [5]) was ≥ 100 µg/mL throughout.

The compound `C=CCN1C(=O)/C(=C/c2ccc(-c3ccc(C(=O)O)c(Cl)c3)o2)SC1=S` came in with an inhibition at 10 µM in the data set on Escherichia coli [1] of 100%. Moreover, the MIC in [2] came out at 12.5 µg/mL (≈ 30.8 µM); against Clostridioides difficile, 12.5 µg/mL (≈ 30.8 µM); against Staphylococcus aureus [3], 50 µg/mL (≈ 123 µM); in the data set with Bacillus anthracis, 3.13 µg/mL (≈ 7.71 µM); in data set [4], 6.25 µg/mL (≈ 15.4 µM); with Streptococcus pneumoniae, 12.5 µg/mL (≈ 30.8 µM). Besides, the minimal inhibitory concentration (MIC) was determined as 25 µg/mL (≈ 61.6 µM) in the data set with Escherichia coli [5], 50 µg/mL (≈ 123 µM) with Staphylococcus aureus [7], 6.25 µg/mL (≈ 15.4 µM) in [8] and 6.25 µg/mL (≈ 15.4 µM) in data set [9]. Also, the values for the Activity entry in the data set with CHO and at Albumin were “>= 100 ug ml-1” and “Active”, respectively. Further, the outcome in the data set on Escherichia coli [6] was inactive.
